The list is not random: actives were taken first. Their share in the collection is about 1%.
XiGFP reactiv – activators of inactive X chromosome reactivation, primary screen, imaging, XiGFP fibroblasts, GFP high-content imaging, set 2; XiGFP mouse fibroblasts, % GFP-positive cells imaging, 3 d; cells co-treated with 5-aza-dC sensitizer; scaled so ellipticine positive control = 100%; activation, % at 7.58 µM; 0.055% of 360,000 active;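 active means mean normalized replicate activation at least 10% and every replicate at or above 10%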;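 further: 0% = median of on-plate neutral control wells and 100% = ellipticine 6 µM median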
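System: XiGFP fibroblasts, SV40-immortalized. Medium: DMEM plus 5-aza-dC sensitizer. Doses: single point. Timing: 3 d treatment, 15 min room-temperature fixation. Control set: ellipticine 6 µM.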
GSIS activator – GLuc luminescence reporter in INS-1E cells, primary screen for activators of glucose-dependent secretion of insulin | 0.61% of 370,000 active | AID 743287, 2014 | INS-1E GLuc reporter insulin secretion, 2-3 h | activation, % at 16.6 µM;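 active means lowest replicate activation of at least 40%, so every replicate reaches that level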;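 further: 0% = median of neutral control wells and 100% = median of IBMX positive control wells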
CaV13 ICDI inh – Disruptors of the CACNA1D IQ motif to Ca2+-dependent inactivation inhibitor domain association, primary screening, Förster resonance energy transfer in intact living …; HEK cells, CFP/YFP FRET ICDI-IQ, plate reader, 10 min; percent FRET-ratio fall versus neutral wells; inhibition, % at 12.3 µM; 0.098% of 340,000 active;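 active means mean replicate inhibition of at least 30% and at least 1% of replicates passing that level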;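 further: 0% = median of the neutral control wells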
FXN GAA850 act – FXN promoter activators, primary screen, cell-based, luciferase luminescence, HEK293 lucGAA850 | HEK293 lucGAA850 FXN promoter luciferase reporter, 24 h; percent of 10 µM SAHA response | activation, % at 6 µM | 0.56% of 360,000 active | AID 540364, 2011;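 active means activation above the average of all compounds screened plus 3 SD, cutoff fixed separately per campaign, cut at about 7.5% in these data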;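 further: 0% = DMSO wells and 100% = 10 µM SAHA wells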
* marks the source's active call; other numbers are inactive results; · = no result given.

SMILES | XiGFP reactiv | GSIS activator | CaV13 ICDI inh | FXN GAA850 act
CCCNC(=O)C[C@@H]1CC[C@@H]2[C@H](COC[C@H](O)CN2C(=O)C2CCOCC2)O1 | 0 | 0 | · | ·
Cc1nc(NC(=O)C(Cl)Cl)sc1C(=O)N(C)C | 12* | 18 | -4 | 2
COc1ccc2c3c(n(C)c2c1)[C@@H](CO)N(C(=O)NC(C)C)CC31CN(Cc2nccs2)C1 | 0 | 15 | · | ·
COc1ccc(CCNC(=O)COC(=O)C2CC2C)cc1OC (configuration not stated) | 0 | 57* | -6 | 2
COc1cccc(CNC(=O)c2cccnc2Sc2ccccc2)c1 | 0 | 48* | -6 | 3
O=S(=O)(c1cccs1)N1CN(C2CCCC2)c2nc3ccccc3nc21 | 0 | 27 | -6 | ·
CCOC(=O)c1cnc(SCCc2ccccc2)nc1N | · | -20 | -5 | 7
Cc1cc(NC(=O)c2cc(-c3cccc(Cl)c3)on2)no1 | · | 125* | -9 | 1
COc1ccc(CN(C)C[C@@H]2Oc3c(NC(=O)c4cc(C)nn4C)cccc3C(=O)N([C@@H](C)CO)C[C@H]2C)cc1 | 0 | 2 | · | ·
COc1cc2c(cc1NC(=O)c1ccc(C)c([N+](=O)[O-])c1)oc1ccccc12 | 0 | 53* | -17 | 3
C/C(=N/Oc1nc(C)cc(C)n1)c1ccc(F)cc1 | · | 64* | -5 | 1
CCCCn1c(O)c(/C=C2\C=NN=C2c2ccccc2)sc1=S | · | 119* | -6 | 3
O=C(CSc1nc2ncccc2[nH]1)Nc1c(F)cc(F)cc1Br | 0 | -4 | -4 | -3
Cc1ccc(NC(=O)c2oc3ccc(S(=O)(=O)N4CCOCC4)cc3c2C)cc1C | · | 79* | -4 | -2
COc1cc(N2CCCC2)c(OC)cc1/C=C1/NC(=S)NC1=O | 71* | -13 | -15 | 1
Cc1ccccc1C(=O)N1CCC(C(=O)N2CCN(c3ncccn3)CC2)CC1 | 0 | 19 | -5 | 0
CNC(C)C#Cc1ccc2c(=O)c3ccccc3oc2c1 (configuration not stated) | 0 | 11 | -6 | 5
CCN=C1S/C(=C\c2cc(Br)c(O)c(OC)c2)C(=O)N1CC | 0 | 53* | -14 | 3
CS(=O)(=O)N1[C@@H]2CN(CC(F)(F)F)C[C@H]1C2c1ccc(Br)cc1 (some centres not stated) | 0 | -19 | · | ·
CC/C(O)=C1\C(=O)CC(C)(C)CC1=Nc1ccccc1C | 0 | 73* | -4 | 1
COc1ccc(-c2cc(C(F)(F)F)n3nc(C(=O)O)cc3n2)cc1OC | · | 48* | -7 | 1
CC1S/C(=N/N=C2CCCCC2)NC1=O (configuration not stated) | 0 | · | -3 | 2
O=C(Nc1ccc(C(F)(F)F)cc1)N[C@H]1C=C[C@H](CC(=O)N2CCCCC2)O[C@H]1CO | 0 | -6 | · | ·
COc1cc(/C=C/[N+](=O)[O-])ccc1OC(=O)/C=C/c1ccc(F)cc1 | 1 | · | -5 | 8.7*
Cc1cccc(S(=O)(=O)N2CCCCN3[C@@H](CO)[C@@H](c4ccc(C#CC(C)C)cc4)[C@@H]3C2)c1 | 0 | 57* | · | ·
SMILES | XiGFP reactiv | GSIS activator | CaV13 ICDI inh | FXN GAA850 act
CCCCCCCCCCCCCCCC[n+]1cccc2ccccc21 | 0 | 159* | · | -7
CO[C@H](CN(C)C(=O)c1ccccc1F)[C@H](C)CN([C@H](C)CO)S(=O)(=O)c1ccc(C)cc1 | 0 | -2 | · | ·
NS(=O)(=O)c1ccc(CCNc2nn3c(-c4cccc(OC(F)(F)F)c4)cnc3s2)cc1 | 0 | 143* | -6 | -4
C[C@H]1CN([C@@H](C)CO)S(=O)(=O)c2ccc(C#CC3CCCC3)cc2O[C@@H]1CN(C)Cc1cncnc1 | -1 | -34 | · | ·
O=c1[nH]c2ccccc2nc1-c1cccs1 | · | 20 | -5 | 2
COc1ccc(-c2cnnn2-c2ccc(NC(=O)c3ccco3)cc2)cc1OC | · | · | -3 | 2
O=S(=O)(NCC1CCCO1)c1ccc(Cl)nc1 (configuration not stated) | 1 | 44* | -6 | 2
CCOc1ccc(NC(=O)CN(C)C(=O)CCCNC(=O)c2ccc(Cl)cc2)cc1OCC | 0 | · | 32* | -1
O=C(NCc1cc(C(F)(F)F)ccc1Cl)c1cccc2c1C(=O)c1ccc(Cl)cc1S2(=O)=O | 0 | 2 | 36* | ·
O=C(O)c1ccc(-n2nnnc2SCc2ccccc2Br)cc1 | 0 | 48* | -17 | 1
COc1ccc(CN(CCN2CCOCC2)C(=O)c2c(F)cccc2F)cc1OC | · | 31 | -8 | -1
